Experiments:
[1] = Antiplatelet activity in human platelet-rich plasma assessed as inhibition of ADP-induced platelet aggregation in presence of 10 uM ADP
P2Y purinoceptor 1 [2] = target: T1, P2Y purinoceptor 1 (Homo sapiens, UniProt P47900); test: Inhibition of P2Y1 receptor in human washed platelets assessed as decrease in 2-methylthio-ADP-induced calcium signal transduction pathway activation by FLIPR assay; type: functional
[3] = Metabolic stability in rat liver microsomes assessed as compound remaining after 10 mins; type: ADME; conditions: read-out: Stability
Summary of the method: (§1)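 Test compound incubated 10 min with 0.5 µM rat or human liver microsomes; percentage of parent remaining measured.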

[4] = Antiplatelet activity in human platelet-rich plasma assessed as inhibition of ADP-induced platelet aggregation in presence of 2.5 uM ADP
P2Y purinoceptor 1 [5] = target: T1, P2Y purinoceptor 1; test: Displacement of [33P]2-MeS-ADP from human cloned P2Y1 receptor expressed in HEK293 cells by SPA analysis; type: cell-based
[6] = Volume of distribution at steady state in rat at 0.5 mg/kg, iv and 0.5 mg/kg, po; type: ADME, organism-based; conditions: in vivo, read-out: Vdss
Summary of the method: (§2)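 Cassette PK in rats, 0.5 mg/kg iv and 0.5 mg/kg p.o., vehicle 70% water, 10% ethanol, 10% cremophor, 10% N,N-dimethylacetamide; plasma trough concentrations taken 24 h after iv and p.o. dosing.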

[7] = Trough plasma concentration in rat at 0.5 mg/kg, po after 24 hrs; type: ADME, organism-based; parameters: dose 0.5 mg/kg, route oral; conditions: read-out: Cmin; summary of the method: as §2
[8] = Metabolic stability in human liver microsomes assessed as compound remaining after 10 mins; type: ADME; conditions: read-out: Stability; summary of the method: as §1
[9] = Oral bioavailability in rat at 0.5 mg/kg; type: ADME, organism-based; conditions: in vivo; summary of the method: as §2
[10] = Trough plasma concentration in rat at 0.5 mg/kg, iv after 24 hrs; type: ADME, organism-based; parameters: dose 0.5 mg/kg, route intravenous; conditions: read-out: Cmin; summary of the method: as §2
[11] = Total AUC in rat at 0.5 mg/kg, iv; type: ADME, organism-based; parameters: time AUCmax, dose 0.5 mg/kg, route intravenous; conditions: in vivo; summary of the method: as §2
[12] = Clearance in rat at 0.5 mg/kg, iv and 0.5 mg/kg, po; type: ADME, organism-based; conditions: in vivo; summary of the method: as §2
[13] = Half life in rat at 0.5 mg/kg, iv and 0.5 mg/kg, po; type: ADME, organism-based; conditions: in vivo; summary of the method: as §2

T1 sequence (P47900 whole entry): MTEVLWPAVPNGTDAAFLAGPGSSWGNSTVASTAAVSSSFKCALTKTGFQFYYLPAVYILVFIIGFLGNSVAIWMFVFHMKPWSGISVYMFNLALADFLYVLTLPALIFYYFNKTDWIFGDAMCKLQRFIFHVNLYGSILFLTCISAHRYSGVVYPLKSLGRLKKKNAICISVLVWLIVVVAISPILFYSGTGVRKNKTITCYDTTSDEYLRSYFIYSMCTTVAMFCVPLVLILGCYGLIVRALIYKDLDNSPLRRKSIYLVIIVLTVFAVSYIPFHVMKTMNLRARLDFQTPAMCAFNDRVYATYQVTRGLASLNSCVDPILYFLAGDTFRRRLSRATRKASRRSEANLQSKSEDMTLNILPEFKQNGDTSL

SMILES	IC50 [1]	IC50 (P2Y purinoceptor 1 [2])	Ki (P2Y purinoceptor 1 [5])	other results
Cc1cc(-c2nnc(Nc3ccccc3N3CC4(CCN(CC(C)(C)C)CC4)c4c(Cl)ccc(O)c43)s2)n(C)n1	900 nM	0.2 nM	–	remaining at 10 min [3]: 75%
CC(C)(C)c1ccccc1Oc1ncccc1Nc1nnc(-c2ccc(C(F)(F)F)cc2)s1	–	–	–	IC50 [4]: 7500 nM
CC(C)(C)CN1CCC2(CC1)CN(c1ccccc1Nc1nnc(-c3ccccc3Cl)s1)c1c(O)ccc(Cl)c12	11000 nM	9.8 nM	–	–
CC(C)(C)CN1CCC2(CC1)CN(c1ccccc1Nc1ncc(-c3ccccc3)s1)c1c(O)ccc(Cl)c12	3700 nM	2.3 nM	17 nM	–
CC(C)(C)CN1CCC2(CC1)CN(c1ccccc1Nc1nnc(-c3ccc(C(C)(C)C)cc3)s1)c1c(O)ccc(C#N)c12	1200 nM	0.34 nM	9.7 nM	–
CC(C)(C)CN1CCC2(CC1)CN(c1ccccc1Nc1nc(-c3ccccc3)cs1)c1c(O)ccc(Cl)c12	> 10000 nM	54 nM	20 nM	–
CN(C)CC(C)(C)COc1cccc(-c2sc(Nc3cccnc3Oc3ccccc3C(C)(C)C)nc2C(F)(F)F)c1	57000 nM	–	–	IC50 [4]: 5200 nM
CC(C)(C)c1ccccc1Oc1ncccc1NC(=O)Nc1ccc(OC(F)(F)F)cc1	11000 nM	–	–	–
CC(C)(C)CN1CCC2(CC1)CN(c1ccccc1Nc1nnc(-c3ccc(OC(F)(F)F)cc3)s1)c1c(O)ccc(Cl)c12	900 nM	0.63 nM	–	Vd [6]: 2.1 L/kg; concentration at 24 h [7]: 30 nM; remaining at 10 min [8]: 99%; bioavailability [9]: 28%; concentration at 24 h [10]: 95 nM; remaining at 10 min [3]: 94%; AUC [11]: 6.21 µM·h; clearance [12]: 2.1 mL/min/kg; half-life [13]: 12 h
CC(C)(C)CN1CCC2(CC1)CN(c1ccccc1Nc1ccc(-c3ccccc3)nn1)c1c(O)ccc(Cl)c12	> 40000 nM	–	511 nM	–
CC(C)(C)CN1CCC2(CC1)CN(c1ccccc1Nc1nnc(-c3ccccc3)o1)c1c(O)ccc(Cl)c12	> 10000 nM	49 nM	6.2 nM	–
Cc1ccc(-c2ccc(Nc3ccccc3N3CC4(CCN(CC(C)(C)C)CC4)c4c(Cl)ccc(O)c43)nc2)cc1	> 10000 nM	–	343 nM	–
CC(C)(C)CN1CCC2(CC1)CN(c1ccccc1Nc1nnc(-c3ccccc3)s1)c1c(O)ccc(C(F)(F)F)c12	990 nM	0.19 nM	9.6 nM	–
CC(C)(C)CN1CCC2(CC1)CN(c1ccccc1Nc1nnc(-c3ccc(C(C)(C)C)cc3)s1)c1c(O)ccc(C(F)(F)F)c12	870 nM	0.21 nM	–	Vd [6]: 1.2 L/kg; concentration at 24 h [7]: 3.6 nM; remaining at 10 min [8]: 82%; bioavailability [9]: 14%; concentration at 24 h [10]: 54 nM; remaining at 10 min [3]: 84%; AUC [11]: 6.96 µM·h; clearance [12]: 1.8 mL/min/kg; half-life [13]: 13 h
CC(C)(C)CN1CCC2(CC1)CN(c1ccccc1Nc1cc(-c3ccccc3)on1)c1c(O)ccc(Cl)c12	9000 nM	–	–	–
CC(C)(C)CN1CCC2(CC1)CN(c1ccccc1Nc1nnc(-c3cnccn3)s1)c1c(O)ccc(Cl)c12	930 nM	1.5 nM	–	remaining at 10 min [3]: 37%
CC(C)(C)CN1CCC2(CC1)CN(c1ccccc1Nc1nnc(-c3ccc(Cl)cc3)s1)c1c(O)ccc(Cl)c12	1300 nM	1.6 nM	–	–
CC(C)(C)CN1CCC2(CC1)CN(c1ccccc1Nc1nnc(-c3cccc(Cl)c3)s1)c1c(O)ccc(Cl)c12	2600 nM	3.6 nM	–	–
CC(C)(C)CN1CCC2(CC1)CN(c1ccccc1Nc1nnc(-c3ccc(OC(F)(F)F)cc3)s1)c1c(O)ccc(F)c12	1600 nM	2.7 nM	5.3 nM	–
CC(C)(C)CN1CCC2(CC1)CN(c1ccccc1Nc1cnc(-c3ccccc3)cn1)c1c(O)ccc(Cl)c12	> 40000 nM	–	49 nM	–
CC(C)(C)CN1CCC2(CC1)CN(c1ccccc1NC(=O)Nc1nc3ccc(Cl)nc3s1)c1c(O)ccc(Cl)c12	130 nM	–	8 nM	Vd [6]: 5.4 L/kg; concentration at 24 h [7]: 4.1 nM; remaining at 10 min [8]: 100%; bioavailability [9]: 36%; concentration at 24 h [10]: 10 nM; remaining at 10 min [3]: 86%; AUC [11]: 1.33 µM·h; clearance [12]: 10 mL/min/kg; half-life [13]: 9.9 h
CC(C)(C)CN1CCC2(CC1)CN(c1ccccc1Nc1nnc(-c3ccc(C(F)(F)F)cc3)s1)c1c(O)ccc(C(F)(F)F)c12	450 nM	0.08 nM	–	Vd [6]: 6 L/kg; concentration at 24 h [7]: 12 nM; remaining at 10 min [8]: 86%; bioavailability [9]: 22%; concentration at 24 h [10]: 46 nM; remaining at 10 min [3]: 87%; AUC [11]: 4.63 µM·h; clearance [12]: 4 mL/min/kg; half-life [13]: 24 h
COC(=O)c1ccc(O)c2c1C1(CCN(CC(C)(C)C)CC1)CN2c1ccccc1Nc1nnc(-c2ccc(C(C)(C)C)cc2)s1	840 nM	0.32 nM	–	–
CC(C)(C)CN1CCC2(CC1)CN(c1ccccc1Nc1nc(-c3ccccc3)ns1)c1c(O)ccc(Cl)c12	5400 nM	6.4 nM	–	–
